From ChEMBL document CHEMBL1649179, “Pharmacokinetics of LB80331 and LB80317 following oral administration of LB80380, a new antiviral agent for chronic hepatitis B (CHB), in healthy adult subjects, CHB patients, and mice” (Antimicrob Agents Chemother, 2009)

Columns and labels:
Homo sapiens [1] = experiment: Cmax in chronic hepatitis B virus infected patient assessed as (1-((2-amino-9H-purin-9-yl)methyl)cyclopropoxy)me at 240 mg, po qd for 4 weeks by LC-MS analysis; format: ADME, organism-based; set-up: dose 240 mg, route oral; details: in vivo, 672 h
Method in brief: (§1)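 CHB patients, oral once daily for 4 weeks. Plasma sampled at steady state (weeks 2–4), predose and at 0.5, 1, 2, 3, 4, 6, 8 and 24 h postdose. LB80331 measured by validated LC-MS/MS (LLOQ 5 ng/ml) after protein precipitation with a stable-isotope internal standard. Cmax by noncompartmental analysis.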

Liver [2] = experiment: AUC (0 to infinity) in CD-1 mouse liver assessed as di- and triphosphates of (1-((2-amino-9H-purin-9-yl)methyl)cyclopropoxy)me at 30 mg/kg, po administered as single dose by LC-MS analysis; format: ADME, organism-based; set-up: time infinity, dose 30 mg/kg, route oral; details: in vivo
Method in brief: (§2)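 Male CD-1 mice given a single oral dose in 100% PEG 400. Samples extracted with perchloric acid and neutralized with ammonium bicarbonate. One aliquot assayed for the free analyte; the other treated with calf intestinal phosphatase to give the total including di-/triphosphates. Analysis by LC-MS/MS.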

Liver [3] = experiment: AUC (0 to infinity) in CD-1 mouse liver assessed as (1-((2-amino-9H-purin-9-yl)methyl)cyclopropoxy)me at 30 mg/kg, po administered as single dose by LC-MS analysis; format: ADME, organism-based; set-up: time infinity, dose 30 mg/kg, route oral; details: in vivo; method in brief: as §2
Plasma [4] = experiment: Half life in CD-1 mouse plasma assessed as (1-((2-amino-9H-purin-9-yl)methyl)cyclopropoxy)me at 30 mg/kg, po administered as single dose by LC-MS analysis; format: ADME, organism-based; set-up: dose 30 mg/kg, route oral; details: in vivo; method in brief: as §2
Homo sapiens [5] = experiment: Oral clearance in chronic hepatitis B virus infected patient assessed as (1-((2-amino-9H-purin-9-yl)methyl)cyclopropoxy)me at 30 mg, po qd for 4 weeks by LC-MS analysis; format: ADME, organism-based; details: in vivo, 672 h
Method in brief: (§3)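 Oral LB80380 was given once daily for 4 weeks to CHB patients. Plasma LB80331 was quantified by validated LC-MS/MS after protein precipitation, with stable-isotope internal standard, at baseline and steady state (weeks 2–4), 0–24 h postdose. Noncompartmental CL/F was calculated as dose (adjusted for LB80380/LB80331 molecular weights) divided by AUC (AUC0-∞ single dose; AUC0-24 steady state).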

Homo sapiens [6] = experiment: Half life in chronic hepatitis B virus infected patient assessed as (1-((2-amino-9H-purin-9-yl)methyl)cyclopropoxy)me at 240 mg, po qd for 4 weeks by LC-MS analysis; format: ADME, organism-based; details: in vivo, 672 h
Method in brief: (§4)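 CHB patients given LB80380 orally once daily for 4 weeks. Plasma was sampled on day 1 and at steady state (weeks 2–4), predose and 0.5, 1, 2, 3, 4, 6, 8 and 24 h postdose. LB80331 was measured by validated LC-MS/MS (LLOQ 5 ng/ml). Terminal-phase apparent t1/2 came from noncompartmental analysis and was flagged if extrapolated AUC exceeded 20% of AUC0-24.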

Homo sapiens [7] = experiment: Tmax in chronic hepatitis B virus infected patient assessed as (1-((2-amino-9H-purin-9-yl)methyl)cyclopropoxy)me at 60 mg, po administered as single dose by LC-MS analysis; format: ADME, organism-based; details: in vivo
Method in brief: (§5)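 Daily oral LB80380 was given to CHB patients over 4 weeks. Blood was drawn on day 1 and at steady state (weeks 2–4), predose and 0.5–24 h postdose. Plasma LB80331 (LLOQ 5 ng/ml) and LB80317 (LLOQ 10 ng/ml) were measured by LC-MS/MS after protein-precipitation extraction. Tmax was taken by noncompartmental analysis.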

Homo sapiens [8] = experiment: Half life in chronic hepatitis B virus infected patient assessed as (1-((2-amino-9H-purin-9-yl)methyl)cyclopropoxy)me at 30 mg, po administered as single dose by LC-MS analysis; format: ADME, organism-based; details: in vivo; method in brief: as §4
Homo sapiens [9] = experiment: AUC (0 to infinity) in chronic hepatitis B virus infected patient assessed as (1-((2-amino-9H-purin-9-yl)methyl)cyclopropoxy)me at 120 mg, po administered as single dose by LC-MS analysis; format: ADME, organism-based, Plasma; set-up: dose 120 mg, time infinity, route oral; details: in vivo
Method in brief: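 CHB patients (HBsAg/HBeAg positive), six per dose cohort, given a first oral dose on day 1. Plasma sampled at baseline. Analysis by validated LC-MS/MS after protein precipitation with a stable-isotope internal standard; LLOQ 5 ng/ml for LB80331. Noncompartmental analysis gives Cmax and AUC0-∞.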

Plasma [10] = experiment: AUC (0 to 36 hrs) in CD-1 mouse plasma assessed as (1-((2-amino-9H-purin-9-yl)methyl)cyclopropoxy)me at 30 mg/kg, po administered as single dose by LC-MS analysis; format: ADME, organism-based; set-up: time < 36 hr, dose 30 mg/kg, route oral; details: in vivo; method in brief: as §2
Liver [11] = experiment: AUC (0 to 36 hrs) in CD-1 mouse liver assessed as (1-((2-amino-9H-purin-9-yl)methyl)cyclopropoxy)me at 30 mg/kg, po administered as single dose by LC-MS analysis; format: ADME, organism-based; set-up: time < 36 hr, dose 30 mg/kg, route oral; details: in vivo; method in brief: as §2
Homo sapiens [12] = experiment: Tmax in chronic hepatitis B virus infected patient assessed as (1-((2-amino-9H-purin-9-yl)methyl)cyclopropoxy)me at 60 mg, po qd for 4 weeks by LC-MS analysis; format: ADME, organism-based; details: in vivo, 672 h; method in brief: as §5
Liver [13] = experiment: Tmax in CD-1 mouse liver assessed as (1-((2-amino-9H-purin-9-yl)methyl)cyclopropoxy)me at 30 mg/kg, po administered as single dose by LC-MS analysis; format: ADME, organism-based; set-up: dose 30 mg/kg, route oral; details: in vivo
Method in brief: (§6)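 Male CD-1 mice received 30 mg/kg orally in 100% PEG 400. Plasma and snap-frozen liver were taken from 3 mice per time point at 1, 2, 4, 6, 10, 24 and 36 h. Samples were extracted with perchloric acid and neutralized with ammonium bicarbonate. Free LB80331/LB80317 was measured directly by LC-MS/MS; total, including di- and triphosphates, was measured after calf intestinal phosphatase treatment.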

Homo sapiens [14] = experiment: Cmax in chronic hepatitis B virus infected patient assessed as (1-((2-amino-9H-purin-9-yl)methyl)cyclopropoxy)me at 30 mg, po qd for 4 weeks by LC-MS analysis; format: ADME, organism-based; set-up: dose 30 mg, route oral; details: in vivo, 672 h; method in brief: as §1
Homo sapiens [15] = experiment: Oral clearance in chronic hepatitis B virus infected patient assessed as (1-((2-amino-9H-purin-9-yl)methyl)cyclopropoxy)me at 60 mg, po administered as single dose by LC-MS analysis; format: ADME, organism-based; details: in vivo; method in brief: as §3
Homo sapiens [16] = experiment: Oral clearance in chronic hepatitis B virus infected patient assessed as (1-((2-amino-9H-purin-9-yl)methyl)cyclopropoxy)me at 60 mg, po qd for 4 weeks by LC-MS analysis; format: ADME, organism-based; details: in vivo, 672 h; method in brief: as §3
Homo sapiens [17] = experiment: Half life in chronic hepatitis B virus infected patient assessed as (1-((2-amino-9H-purin-9-yl)methyl)cyclopropoxy)me at 60 mg, po administered as single dose by LC-MS analysis; format: ADME, organism-based; details: in vivo; method in brief: as §4
Plasma [18] = experiment: Tmax in CD-1 mouse plasma assessed as (1-((2-amino-9H-purin-9-yl)methyl)cyclopropoxy)me at 30 mg/kg, po administered as single dose by LC-MS analysis; format: ADME, organism-based; set-up: dose 30 mg/kg, route oral; details: in vivo; method in brief: as §6
Homo sapiens [19] = experiment: Half life in chronic hepatitis B virus infected patient assessed as (1-((2-amino-9H-purin-9-yl)methyl)cyclopropoxy)me at 60 mg, po qd for 4 weeks by LC-MS analysis; format: ADME, organism-based; details: in vivo, 672 h; method in brief: as §4
Homo sapiens [20] = experiment: Tmax in chronic hepatitis B virus infected patient assessed as (1-((2-amino-9H-purin-9-yl)methyl)cyclopropoxy)me at 30 mg, po qd for 4 weeks by LC-MS analysis; format: ADME, organism-based; details: in vivo, 672 h; method in brief: as §5
Homo sapiens [21] = experiment: Half life in chronic hepatitis B virus infected patient assessed as (1-((2-amino-9H-purin-9-yl)methyl)cyclopropoxy)me at 120 mg, po qd for 4 weeks by LC-MS analysis; format: ADME, organism-based; details: in vivo, 672 h; method in brief: as §4

## Nc1ncc2ncn(CC3(OCP(=O)(O)O)CC3)c2n1 [BESIFOVIR]
Homo sapiens [1]
  Cmax: 1164 ng/mL
Liver [2]
  AUC: 64 µM·h
Liver [3]
  AUC: 102 µM·h
Plasma [4]
  t1/2: 2 h
Homo sapiens [5]
  CL/F: 289 mL/min
Homo sapiens [6]
  t1/2: 3.3 h
Homo sapiens [7]
  Tmax: 2 h
Homo sapiens [8]
  t1/2: 2.5 h
Homo sapiens [9]
  AUC: 4374 ng·h/mL
Plasma [10]
  AUC: 17 µM·h
Liver [11]
  AUC: 102 µM·h
Homo sapiens [12]
  Tmax: 2 h
Liver [13]
  Tmax: 1 h
Homo sapiens [14]
  Cmax: 192 ng/mL
Homo sapiens [15]
  CL/F: 244 mL/min
Homo sapiens [16]
  CL/F: 273 mL/min
Homo sapiens [17]
  t1/2: 3 h
Plasma [18]
  Tmax: 1 h
Homo sapiens [19]
  t1/2: 3 h
Homo sapiens [20]
  Tmax: 2 h
Homo sapiens [21]
  t1/2: 3.1 h
